# Measurements from ChEMBL document CHEMBL1806410, “Design and synthesis of pyridine-substituted itraconazole analogues with improved antifungal activities, water solubility and bioavailability” (Bioorg Med Chem Lett, 2011).
# How the values were obtained:
# Candida parapsilosis [1] = experiment: Antifungal activity against Candida parapsilosis JLC 30365 by broth microdilution method; format: functional; conditions: Lodderomyces parapsilosis
# Method in brief: (§1)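 MICs were determined by broth microdilution following NCCLS guidelines (M38-P for filamentous fungi). The panel covered four yeast species and two Aspergillus species, with two strains per species. Itraconazole served as positive control.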
# Pichia kudriavzevii [2] = experiment: Antifungal activity against Candida krusei JLC 30386 by broth microdilution method; format: functional; method in brief: as §1
# Cryptococcus neoformans [3] = experiment: Antifungal activity against Cryptococcus neoformans JLC 50123 by broth microdilution method; format: functional; method in brief: as §1
# Aspergillus flavus [4] = experiment: Antifungal activity against Aspergillus flavus JLC 40437 by broth microdilution method; format: functional; method in brief: as §1
# Aspergillus fumigatus [5] = experiment: Antifungal activity against Aspergillus fumigatus JLC 30506 by broth microdilution method; format: functional; method in brief: as §1
# Aspergillus fumigatus [6] = experiment: Antifungal activity against Aspergillus fumigatus JLC 30883 by broth microdilution method; format: functional; method in brief: as §1
# Aspergillus flavus [7] = experiment: Antifungal activity against Aspergillus flavus JLC 30784 by broth microdilution method; format: functional; method in brief: as §1
# Candida albicans [8] = experiment: Antifungal activity against Candida albicans JLC 30364 by broth microdilution method; format: functional; method in brief: as §1
# Candida albicans [9] = experiment: Antifungal activity against Candida albicans JLC 31374 by broth microdilution method; format: functional; method in brief: as §1
# Cryptococcus neoformans [10] = experiment: Antifungal activity against Cryptococcus neoformans JLC 50122 by broth microdilution method; format: functional; method in brief: as §1
# Candida parapsilosis [11] = experiment: Antifungal activity against Candida parapsilosis JLC 30275 by broth microdilution method; format: functional; conditions: Lodderomyces parapsilosis; method in brief: as §1
# Pichia kudriavzevii [12] = experiment: Antifungal activity against Candida krusei JLC 30366 by broth microdilution method; format: functional; method in brief: as §1
# [13] = Tmax in rat at 10 mg/kg, po administered as single dose; format: ADME, organism-based; parameters: dose 10 mg/kg, route oral; conditions: in vivo
# Method in brief: (§2)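 Rats received a single dose of compound, either oral (10 mg/kg) or intravenous (10, 5 or 2.5 mg/kg). Plasma levels were followed, and the reported parameters were Cmax, Tmax, AUC0–t, half-life, clearance and bioavailability (F).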
# [14] = AUC (0 to t) in rat at 10 mg/kg, iv administered as single dose; format: ADME, organism-based; parameters: dose 10 mg/kg, route intravenous; conditions: plasma; method in brief: as §2
# [15] = Half life in rat at 10 mg/kg, iv administered as single dose; format: ADME, organism-based; parameters: dose 10 mg/kg, route intravenous; conditions: in vivo; method in brief: as §2
# [16] = Oral bioavailability in rat at 10 mg/kg, administered as single dose; format: ADME, organism-based; conditions: in vivo; method in brief: as §2
# [17] = AUC (0 to t) in rat at 10 mg/kg, po administered as single dose; format: ADME, organism-based; parameters: dose 10 mg/kg, route oral; conditions: plasma; method in brief: as §2
# [18] = Cmax in rat at 10 mg/kg, po administered as single dose; format: ADME, organism-based; parameters: dose 10 mg/kg, route oral; conditions: in vivo; method in brief: as §2
# [19] = Clearance in rat at 10 mg/kg, iv administered as single dose; format: ADME, organism-based; parameters: dose 10 mg/kg, route intravenous; conditions: in vivo; method in brief: as §2
# [20] = Half life in rat at 10 mg/kg, po administered as single dose; format: ADME, organism-based; parameters: dose 10 mg/kg, route oral; conditions: in vivo; method in brief: as §2
# [21] = Solubility of the compound in water at pH 1.2; format: physicochemical; conditions: buffer
smiles,measurement,setting,value
CC(C)(CO)Cn1ncn(-c2ccc(N3CCN(c4ccc(OC[C@H]5CO[C@](Cn6cncn6)(c6ccc(F)cc6F)O5)cc4)CC3)nc2)c1=O,MIC,Candida parapsilosis [1],0.5 µg/mL
same,MIC,Pichia kudriavzevii [2],0.25 µg/mL
same,MIC,Cryptococcus neoformans [3],0.125 µg/mL
same,MIC,Aspergillus flavus [4],0.125 µg/mL
same,MIC,Aspergillus fumigatus [5],0.125 µg/mL
same,MIC,Aspergillus fumigatus [6],0.125 µg/mL
same,MIC,Aspergillus flavus [7],0.125 µg/mL
same,MIC,Candida albicans [8],0.0625 µg/mL
same,MIC,Candida albicans [9],0.0625 µg/mL
same,MIC,Cryptococcus neoformans [10],0.125 µg/mL
same,MIC,Candida parapsilosis [11],0.5 µg/mL
same,MIC,Pichia kudriavzevii [12],0.25 µg/mL
CCC(C)n1ncn(-c2ccc(N3CCN(c4ccc(OCC5COC(Cn6cncn6)(c6ccc(Cl)cc6Cl)O5)cc4)CC3)cc2)c1=O (stereo unspecified) [ITRACONAZOLE],MIC,Candida parapsilosis [1],0.25 µg/mL
same,Tmax,[13],3 h
same,MIC,Pichia kudriavzevii [2],0.0625 µg/mL
same,AUC(0-t),[14],343 ng·h/mL
same,MIC,Cryptococcus neoformans [3],1 µg/mL
same,half-life,[15],22 h
same,bioavailability,[16],8%
same,MIC,Aspergillus flavus [4],0.125 µg/mL
same,MIC,Aspergillus fumigatus [5],0.25 µg/mL
same,AUC(0-t),[17],27.5 ng·h/mL
same,Cmax,[18],6.28 ng/mL
same,MIC,Aspergillus fumigatus [6],0.25 µg/mL
same,MIC,Aspergillus flavus [7],0.125 µg/mL
same,MIC,Candida albicans [8],0.125 µg/mL
same,clearance,[19],322 mL/min/kg
same,MIC,Candida albicans [9],0.125 µg/mL
same,half-life,[20],2.57 h
same,solubility,[21],16 µg/mL
same,MIC,Cryptococcus neoformans [10],1 µg/mL
same,MIC,Candida parapsilosis [11],0.25 µg/mL
same,MIC,Pichia kudriavzevii [12],0.0625 µg/mL
CC(CO)n1ncn(-c2ccc(N3CCN(c4ccc(OC[C@H]5CO[C@](Cn6cncn6)(c6ccc(F)cc6F)O5)cc4)CC3)cn2)c1=O (stereo partly specified),MIC,Candida parapsilosis [1],0.5 µg/mL
same,MIC,Pichia kudriavzevii [2],0.0625 µg/mL
same,MIC,Cryptococcus neoformans [3],0.0625 µg/mL
same,MIC,Aspergillus flavus [4],0.125 µg/mL
same,MIC,Aspergillus fumigatus [5],1 µg/mL
same,MIC,Aspergillus fumigatus [6],1 µg/mL
same,MIC,Aspergillus flavus [7],0.125 µg/mL
same,MIC,Candida albicans [8],0.0625 µg/mL
same,MIC,Candida albicans [9],0.0625 µg/mL
same,MIC,Cryptococcus neoformans [10],0.0625 µg/mL
same,MIC,Candida parapsilosis [11],0.5 µg/mL
same,MIC,Pichia kudriavzevii [12],0.0625 µg/mL
CC(CO)Cn1ncn(-c2ccc(N3CCN(c4ccc(OC[C@H]5CO[C@](Cn6cncn6)(c6ccc(F)cc6F)O5)cc4)CC3)nc2)c1=O (stereo partly specified),MIC,Candida parapsilosis [1],2 µg/mL
same,MIC,Pichia kudriavzevii [2],0.125 µg/mL
same,MIC,Cryptococcus neoformans [3],0.0625 µg/mL
same,MIC,Aspergillus flavus [4],> 0.5 µg/mL
same,MIC,Aspergillus fumigatus [5],> 32 µg/mL
same,MIC,Aspergillus fumigatus [6],> 32 µg/mL
same,MIC,Aspergillus flavus [7],> 0.5 µg/mL
same,MIC,Candida albicans [8],0.0625 µg/mL
same,MIC,Candida albicans [9],0.0625 µg/mL
same,MIC,Cryptococcus neoformans [10],0.0625 µg/mL
same,MIC,Pichia kudriavzevii [12],0.125 µg/mL
